Only some compounds are listed: those with a hit (about 2.4% of all), similar ones and a draw of the others.
NR2E3 ag-1: human photoreceptor-specific nuclear receptor agonism | AID 602229 | CHO-S Gal4-NCOR/VP16-NR2E3 two-hybrid, luciferase | Q9Y5X4 | 360,000 tested, 0.35% active | inhibition of corepressor binding, % at 3.98 µM;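 active means inhibition above the mean of all tested compounds plus 3 SD, cut at about 70% in these data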;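 further: higher means lower luciferase signal from less NR2E3 corepressor binding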
Target sequence (Q9Y5X4 whole entry, looked up, the tested form may be a part): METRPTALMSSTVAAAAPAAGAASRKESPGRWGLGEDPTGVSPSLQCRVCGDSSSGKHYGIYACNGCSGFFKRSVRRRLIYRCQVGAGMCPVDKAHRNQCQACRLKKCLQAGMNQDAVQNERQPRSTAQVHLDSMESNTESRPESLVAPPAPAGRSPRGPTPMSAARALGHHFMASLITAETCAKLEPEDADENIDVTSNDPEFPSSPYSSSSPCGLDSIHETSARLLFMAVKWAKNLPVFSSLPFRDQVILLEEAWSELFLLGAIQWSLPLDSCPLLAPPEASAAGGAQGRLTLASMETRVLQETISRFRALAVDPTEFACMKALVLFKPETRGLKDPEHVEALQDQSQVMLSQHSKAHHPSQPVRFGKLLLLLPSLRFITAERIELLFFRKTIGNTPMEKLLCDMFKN
Jurkat NFkB inh: lowers PMA/ionomycin-induced NF-kB signal in Jurkat cells | PMA/ionomycin-induced NF-kB luciferase reporter, luminescence | 330,000 tested, 0.53% active | inhibition, % at 4 µM; in the data active means inhibition above about 50%
697 NFkB inh: lowers PMA/ionomycin-induced NF-kB signal in 697 B cells. AID 435022. 330,000 tested, 0.33% active. 697 B-cell NF-kB luciferase reporter, 16 h. inhibition, % at 4 µM; in the data active means inhibition above about 35%
MPTP block: blocks calcium-induced mitochondrial swelling; AID 602449; inhibition, % at 10 µM; 360,000 tested, 1.4% active; isolated mouse mitochondria, Ca2+ swelling absorbance, 30 min;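 active means inhibition of 50% or more, scaled per plate between neutral and stimulator controls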
NR2E3 ag-2: NR2E3 (human) agonism | AID 2300 | GST-NR2E3/biotin-RetCOR TR-FRET, 1536-well | Q9Y5X4 | 320,000 tested, 0.12% active | inhibition of corepressor binding, % at 4.78 µM;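 active means percent inhibition above the cutoff of mean plus 3 SD of all tested compounds, set per screening campaign, cut at about 20% in these data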
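Assay system: NR2E3–RetCOR corepressor complex. Quantity: 1.35 nM GST-NR2E3. Buffer or medium: pH 7.5 Tris-based buffer. Reagent: biotinylated RetCOR corepressor at 7 nM final. Schedule: 5 h at 4 °C. Detection: TR-FRET, emission read at 617 and 671 nm. Replicates: one well per compound, singlicate testing.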
aDG glyco up: alpha-DG glycosylation activation; AID 624168; activation, % at 10 µM; 360,000 tested, 0.22% active; Pro5-aDG cells, alpha-DG glycosylation AlphaScreen (IIH6); 0% Pro5, 100% B10-LARGE cell signal;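 active means activation of at least 8% versus controls, or a plate z-score of at least 8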;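 further: Pro5 are CHO cells carrying HIG-tagged alpha-DG that lacks glycosylation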
Rh123 counter: mitochondrial membrane potential, counter-screen; AID 624504; 5,000 tested, 78% active; inhibition, % at 10 µM; shares compounds with MPTP block; isolated mitochondria, Rhodamine 123 fluorescence; in the data active means inhibition above about 22%
MPTP abs DR: dose response confirmation of mitochondrial permeability transition pore inhibitors | shares compounds with MPTP block | isolated mitochondria swelling, absorbance | IC50, µM | 780 tested, 58% active | AID 651561; in the data active means IC50 below about 20 µM
MPTP counter DR: MPTP inhibitor counter-screen activity, dose response. IC50, µM. isolated mitochondria counterscreen, fluorescence read-out. 780 tested, 49% active. shares compounds with MPTP block; in the data active means IC50 below about 80 µM
A number is an active result; i = inactive; nt = no result shown.

SMILES	NR2E3 ag-1	Jurkat NFkB inh	697 NFkB inh	MPTP block	NR2E3 ag-2	aDG glyco up	Rh123 counter	others
CC(C)(C)c1ccc(OCC(=O)Nc2ccncc2)c(Br)c1	i	i	i	108	i	i	88
CC(=O)Nc1ccc(Nc2nc(Cl)nc(Nc3ccc(NC(C)=O)cc3)n2)cc1	i	i	i	i	i	i	nt
O=[N+]([O-])c1cc(C(F)(F)F)ccc1NCCNC(=S)Nc1ccc(Cl)cc1	i	i	i	94.2	i	i	70.3
CCOC(=O)Cc1csc(SCC(=O)c2c(N)n(CC(C)C)c(=O)n(C)c2=O)n1	i	i	i	78	i	i	24
FC(F)(F)c1cccc(N2CCN(C(=S)NC3CCCCC3)CC2)c1	i	i	i	81.2	i	i	72.3
CC1(C)CC(=O)C(=Cc2cn(-c3ccccc3)nc2-c2ccccc2)C(=O)C1	i	i	i	76	i	i	i	MPTP abs DR=i;MPTP counter DR=5.7
Cc1ccc(/C=N/n2nnnc2N)cc1	i	i	i	i	i	i	nt
N#C/C(=C(/O)c1ccc([N+](=O)[O-])s1)c1nc2ccccc2[nH]1	i	i	i	85	i	i	81
O=C(CN1C(=O)NC2(CCCCC2)C1=O)Nc1cccc(S(=O)(=O)N2CCCC2)c1	i	i	i	i	i	i	nt
COc1cc(C(=O)NNC(=O)c2cc(-c3ccccc3)n[nH]2)cc(OC)c1C	i	i	i	i	i	i	nt
Cn1nnnc1SCCNCc1cc(Cl)ccc1OCc1ccccc1	i	i	i	83	i	i	31
Cc1nn(Cc2noc(C(=O)NC3CCC(C)CC3)n2)c(C)c1Br (stereo unspecified)	i	i	i	59.1	i	i	58.2
CS(=O)(=O)Nc1cccc(C2=NN(C(=O)CCCC(=O)O)C(c3cccs3)C2)c1 (stereo unspecified)	i	i	i	i	i	i	nt
COc1ccccc1C(=O)NCC(=O)NNC(=O)C1COc2ccccc2O1 (stereo unspecified)	i	i	i	i	i	i	nt
N=c1n(CCN2CCOCC2)c2ccccc2n1CC(O)COc1ccccc1 (stereo unspecified)	i	i	i	i	i	i	nt
CCOC(=O)C1=C(CC)Nc2ccccc2N=C1NC(=O)Nc1ccc(Cl)c(Cl)c1	i	i	i	97	i	i	62
CCN1CCC(CNCc2cn(-c3ccc(OC)cc3)nc2-c2ccccc2Cl)C1 (stereo unspecified)	i	i	i	84	i	i	i	MPTP abs DR=9.1;MPTP counter DR=i
O=C(Nc1ccccc1)Nc1ccc2nnsc2c1	i	i	i	82.7	i	i	72.1
COc1ccc(C(=O)Nc2ccc(N3CCOCC3)cc2)cc1S(=O)(=O)N1CCOCC1	i	i	i	i	nt	i	nt
C=CCNCCCCOc1ccc(Br)cc1C	i	i	i	71	i	i	i	MPTP abs DR=8.3;MPTP counter DR=i
C[C@H]1CN([C@@H](C)CO)C(=O)CCCn2nncc2CO[C@H]1CN(C)S(=O)(=O)c1ccc(-n2cccn2)cc1	i	nt	nt	i	nt	i	nt
COc1ccccc1CNC(=O)C(=O)NCC1OCCCN1S(=O)(=O)c1cccs1 (stereo unspecified)	i	i	i	i	i	i	nt
CC(C)OC(=O)N(C)C[C@@H]1OCc2cnnn2CCCC(=O)N([C@@H](C)CO)C[C@@H]1C	i	nt	nt	i	nt	i	nt
COc1nc(N)nc2nc[nH]c12	i	i	i	i	i	i	nt
O=C(N/N=C/c1cn(-c2cccs2)nc1-c1ccccc1)c1ccccc1O	i	i	i	99	i	i	32
SMILES	NR2E3 ag-1	Jurkat NFkB inh	697 NFkB inh	MPTP block	NR2E3 ag-2	aDG glyco up	Rh123 counter	others
CN(Cc1ccccc1)Cc1cc(=O)oc2ccc3ccccc3c12	i	nt	nt	i	nt	i	nt
FC(F)(F)Oc1ccc(NC(=S)Nc2ccccc2N2CCOCC2)cc1	i	i	i	90	i	i	81
O=C(CSc1nnc(CNC(=O)c2cccs2)o1)c1ccccc1	i	i	i	i	i	i	nt
O/N=C/c1cn(-c2ccccc2)nc1-c1ccccc1	i	nt	nt	i	nt	i	nt
O=C(Nc1ccc2c(c1)OCO2)NC1(C(F)(F)F)Oc2ccccc2O1	i	i	i	55.1	i	i	59.6
c1ccc2c(c1)oc1c(N3CCN(Cc4ccc5c(c4)OCO5)CC3)ncnc12	i	nt	nt	86	nt	i	77
COc1cc([N+](=O)[O-])ccc1NC(=O)CN1CCOCC1	i	i	i	i	i	i	nt
FC(F)(F)c1ccc(NC(=S)NC2CCCCC2)cc1	i	i	i	98.6	i	i	78.2
CC1=NN(C(=O)c2ccc(Br)cc2)C(O)(C(F)(F)OC(F)(F)F)C1 (stereo unspecified)	i	i	i	68.0	i	i	77.8
N#Cc1c(C(F)(F)F)cc(-c2ccc(Cl)cc2)[nH]c1=O	i	i	i	93	i	i	82
C/C(CC(=O)Nc1ccc2ccccc2c1)=N\NC(=O)c1ccc(O)c(O)c1	i	i	i	i	i	i	nt
CCOC(=O)C1CCCN(C(=O)c2ccccc2OC(F)(F)F)CC1 (stereo unspecified)	i	nt	nt	i	nt	i	nt
COC(=O)C1(CC2CC(c3cccc(Br)c3)=NO2)CCN(C(=O)OC(C)(C)C)CC1 (stereo unspecified)	i	i	i	54	i	i	57
Cc1ccc(S(=O)(=O)N2CCCC2=O)c(C)c1N(C)S(C)(=O)=O	i	i	i	i	i	i	nt
CC(=O)c1ccc(NC(=O)/C(Cl)=C/c2ccccc2)cc1	i	i	i	i	i	i	nt
O=C(Nc1nnc(S(=O)(=O)N2CCCCC2)s1)c1ccc(Cl)cc1	i	i	i	i	i	i	nt
Cc1cccc(NC(=O)CSc2nc(C3CC3)nc3ccccc23)c1	i	i	i	i	i	i	nt
O=C(CSc1nnc(CNC(=O)c2cccs2)o1)c1ccc(Cl)cc1	i	i	i	77	i	i	30
COc1ccc(-c2cccc(NS(=O)(=O)c3cc([N+](=O)[O-])ccc3Cl)c2)nn1	i	i	i	i	i	i	nt
OC(c1ccc(-c2ccccc2)cc1)c1ncc(-c2ccccc2Cl)[nH]1 (stereo unspecified)	i	nt	nt	i	nt	i	nt
CCCCCCCCN1C(=O)[C@H](CC(=O)NCc2cccc(C(F)(F)F)c2)C[C@@]2(C(=O)OC)CC(C)(C)CC=C12	nt	nt	nt	i	nt	i	nt
Nc1cc(=O)[nH]c(SCc2ccc(Cl)cc2)n1	i	i	i	i	i	i	nt
CC(=O)Oc1ccc(C(=O)Cc2ccc3ccccc3n2)c(O)c1C	i	i	i	i	i	i	nt
Cc1ccc(NC(=S)NCc2ccccc2)cc1S(=O)(=O)N1CCCCC1	i	i	i	75	i	i	75
O=[N+]([O-])c1ccc2c(c1)C(=NO)c1cc(Cl)c(Cl)cc1-2	i	nt	nt	61	nt	i	36

Source: PubChem
